Values after ≈ are worked out from the molar mass of the structure shown. Values joined by “and” are separate entries in the source; they are usually repeats but may differ in a detail not shown here. Equal entries are not always repeated.
Experiments:
physchem [1] = details: aqueous buffer, pH 7
[2] = rat, plasma
[3] = target: Cyclin-dependent kinase 2/cyclin A (Homo sapiens, UniProt P24941); assay: Inhibition of cyclin dependent kinase 2-cyclin A; type: protein-complex assay
A2780 [4] = assay: Inhibitory concentration towards human ovarian carcinoma cell line A2780; type: functional, cell-based
[5] = target: T1, Cyclin-dependent kinase 4/cyclin D1 (Homo sapiens, UniProt P11802); assay: Inhibition of cyclin-dependent kinase 4-cyclin D1 (n=4); type: protein-complex assay
Outline: (§1)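 IC50 from at least two independent experiments; value is the mean of IC50s obtained by nonlinear least-squares regression fitting. Coefficient of variation of the mean 10% to 24%. GSK-3β belonged to a panel of 30 serine-threonine and tyrosine kinases.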

A2780 [6] = assay: Percent inhibition tumor growth of Human ovarian cancer cell A2780 in mice when administered 7.5 mg/kg twice a day for 20 days; type: functional; details: Mus musculus, A2780, 480 h
Outline: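 A2780 tumor kept by sc passage of 20-30 mg brei in athymic mice. Fragments implanted sc in left flank of nude mice, 10 mice/group. Dosing began at measurable tumors (mean 0.13 g, day 8). Dosed orally in 50% PEG 400/glucosate. Body weight followed. Data from a single experiment.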

HCT-116 = assay: Inhibitory concentration towards HCT 116 human colon cancer cell line; type: functional, cell-based
HT-29 [7] = assay: Percent of BrdU incorporation in HT-29 cells at 1 uM concentration of compound; type: functional
[8] = Inhibition of glycogen synthase kinase-3 beta (n=13)
Outline: as §1

A2780 [9] = assay: Inhibitory concentration towards Human ovarian carcinoma cell line A2780; type: functional, cell-based
HT-29 [10] = assay: Percent of BrdU incorporation in HT-29 cells at 3 uM concentration of compound; type: functional
[11] = target: T2, Cyclin-dependent kinase 2/cyclin E (Homo sapiens, UniProt P24941); assay: Inhibition of cyclin dependent kinase 2-cyclin E (n=6); type: protein-complex assay
Outline: as §1

HT-29 [12] = assay: Inhibitory concentration towards human colon cancer HT-29 cell line; type: functional, cell-based
[13] = target: T3, Cyclin-dependent kinase 1/cyclin B (Homo sapiens, UniProt P06493); assay: Inhibition of cyclin dependent kinase 1-cyclin B (n=6); type: protein-complex assay
Outline: as §1

[14] = Half-life of compound in plasma of CD-1 mice upon o.s. dose; type: ADME, cell-free; details: CD-1, mouse, po
Outline: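 Mice dosed orally at 10 mg/kg in PEG 400/glucosate vehicle (preliminary PK, with iv and oral legs); plasma terminal half-life determined.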

[15] = mouse, in vivo
[16] = Inhibition of glycogen synthase kinase-3 beta (n=6)
Outline: as §1

[17] = target: Cyclin-dependent kinase 5/CDK5 activator 1 (Homo sapiens, UniProt Q00535); assay: Inhibition of cyclin-dependent kinase 5 p25 alpha (n=4); type: protein-complex assay
Outline: as §1

[18] = target: T1, Cyclin-dependent kinase 4/cyclin D1; assay: Inhibition of cyclin-dependent kinase 4-cyclin D1 (n=2); type: protein-complex assay
Outline: as §1

HT-29 [19] = assay: Percent of BrdU incorporation in Brdu positive HT-29 cells at 3 uM concentration of compound; type: functional, Homo sapiens
[20] = target: T2, Cyclin-dependent kinase 2/cyclin E; assay: Inhibition of cyclin dependent kinase 2-cyclin E (n=4); type: protein-complex assay
Outline: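 Kinase inhibition assay run by a previously reported method. IC50 is the mean of values from nonlinear least-squares regression fits, with at least two independent experiments per compound. Coefficient of variation of the mean was 10% to 24%.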

[21] = target: T3, Cyclin-dependent kinase 1/cyclin B; assay: Inhibition of cyclin dependent kinase 1-cyclin B (n=4); type: protein-complex assay
Outline: as §1

[22] = mouse, in vivo; remark: listed apart in the source
physchem [23] = details: aqueous buffer
[24] = mouse, in vivo, iv
HT-29 [25] = assay: Percent of BrdU incorporation in Brdu positive HT-29 cells at 1 uM concentration of compound; type: functional, Homo sapiens

T1 sequence (P11802 whole entry): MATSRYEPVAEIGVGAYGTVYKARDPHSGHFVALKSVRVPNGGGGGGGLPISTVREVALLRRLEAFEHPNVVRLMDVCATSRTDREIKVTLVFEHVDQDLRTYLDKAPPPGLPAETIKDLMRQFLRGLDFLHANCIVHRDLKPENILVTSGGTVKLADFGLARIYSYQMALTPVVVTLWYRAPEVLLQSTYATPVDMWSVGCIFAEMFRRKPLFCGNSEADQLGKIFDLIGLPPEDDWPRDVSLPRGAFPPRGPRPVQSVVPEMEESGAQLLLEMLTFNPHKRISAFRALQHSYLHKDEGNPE
T1 sequence (P24385 whole entry, further chain): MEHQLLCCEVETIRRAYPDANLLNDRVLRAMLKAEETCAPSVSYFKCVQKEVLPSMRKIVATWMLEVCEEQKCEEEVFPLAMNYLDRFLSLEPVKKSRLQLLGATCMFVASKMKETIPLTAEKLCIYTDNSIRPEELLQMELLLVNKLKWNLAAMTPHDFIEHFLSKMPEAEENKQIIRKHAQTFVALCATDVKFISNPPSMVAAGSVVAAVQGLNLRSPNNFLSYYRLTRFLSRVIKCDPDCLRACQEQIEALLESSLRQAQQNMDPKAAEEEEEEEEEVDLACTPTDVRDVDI
Chain of Cyclin-dependent kinase 5/CDK5 activator 1 (Q00535 whole entry): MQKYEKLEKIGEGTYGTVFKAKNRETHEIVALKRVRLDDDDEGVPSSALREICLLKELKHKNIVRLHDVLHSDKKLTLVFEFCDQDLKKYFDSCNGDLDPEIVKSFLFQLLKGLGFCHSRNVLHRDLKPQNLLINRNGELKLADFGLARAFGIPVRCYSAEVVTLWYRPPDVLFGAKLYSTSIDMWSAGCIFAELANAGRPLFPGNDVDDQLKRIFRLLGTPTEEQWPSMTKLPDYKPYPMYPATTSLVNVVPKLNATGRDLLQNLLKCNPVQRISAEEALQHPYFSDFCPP
Chain of Cyclin-dependent kinase 5/CDK5 activator 1 (Q15078 whole entry, further chain): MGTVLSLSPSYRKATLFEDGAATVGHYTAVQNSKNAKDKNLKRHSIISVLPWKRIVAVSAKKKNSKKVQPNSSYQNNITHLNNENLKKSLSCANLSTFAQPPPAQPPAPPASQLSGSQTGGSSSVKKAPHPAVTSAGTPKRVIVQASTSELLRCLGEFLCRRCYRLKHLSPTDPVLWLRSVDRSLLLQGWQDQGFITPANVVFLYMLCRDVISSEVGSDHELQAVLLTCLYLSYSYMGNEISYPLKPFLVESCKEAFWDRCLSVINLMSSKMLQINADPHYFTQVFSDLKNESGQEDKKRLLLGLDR

Compound | solubility (physchem [1]) | Binding [2] | IC50 [3] | IC50 (A2780 [4]) | other results
O=C(Cc1ccc2ccccc2c1)Nc1cc(C2CC2)n[nH]1 | 22 µM (≈ 6.41 µg/mL) | 99% |  |  | 
C[C@@H](C(=O)Nc1cc(C2CC2)[nH]n1)c1ccc(N2CCNC2=O)cc1 | 220 µM (≈ 74.7 µg/mL) | 74% | 455 nM | 13200 nM | 
COC(C(=O)Nc1cc(C2CC2)[nH]n1)c1ccccc1 (configuration not stated) |  |  | 5000 nM |  | 
CO[C@H](C(=O)Nc1cc(C2CC2)n[nH]1)c1ccccc1 |  |  | 2000 nM |  | 
O=C(Nc1cc(C2CC2)n[nH]1)C(=O)c1ccccc1 |  |  | 2600 nM |  | 
CC(C(=O)Nc1cc(C2CC2)[nH]n1)c1ccc(N2CCCC2)cc1 (configuration not stated) | 3 µM (≈ 0.973 µg/mL) | 96% |  | 370 nM | 
C[C@H](C(=O)Nc1cc(C2CC2)[nH]n1)c1ccc(N2Cc3ccccc3C2=O)cc1 | 5 µM (≈ 1.93 µg/mL) |  | 2 nM | 1020 nM | 
C[C@H](C(=O)Nc1cc(C2CC2)[nH]n1)c1ccc(N2CCCC2=O)cc1 |  |  | 37 nM | 800 nM | IC50 [5]: > 10000 nM; inhibition in vivo at 7.5 mg/kg (A2780 [6]): 73%; IC50 (HCT-116): 1350 nM; Brdu positive (HT-29 [7]): 25%; IC50 [8]: 732 nM; IC50 (A2780 [9]): 744 nM; Brdu positive (HT-29 [10]): 4%; IC50 [11]: 55 nM; IC50 (HT-29 [12]): 639 nM; IC50 [13]: 208 nM
O=C(Nc1cc(C2CC2)[nH]n1)C(F)c1ccccc1 (configuration not stated) |  |  | 99 nM |  | 
C[C@H](C(=O)Nc1cc(C2CC2)[nH]n1)c1ccc(N2CCOC2=O)cc1 | 232 µM (≈ 79 µg/mL) | 73% and 74% | 20 nM | 790 nM | half-life [14]: 3.1 h; Vss [15]: 0.573 L/kg; IC50 [16]: 406 nM; IC50 [17]: 57 nM; IC50 [18]: > 10000 nM; IC50 (HCT-116): 1130 nM; Activity (HT-29 [19]): 0.7%; IC50 [20]: 37 nM; IC50 [21]: 243 nM; Clearance [22]: 4.7 mL/min/kg; IC50 (A2780 [9]): 716 nM; solubility (physchem [23]): 225 µM (≈ 76.6 µg/mL); T1/2 [24]: 2.8 min; IC50 (HT-29 [12]): 751 nM; Activity (HT-29 [25]): 65%
CC(C(=O)Nc1cc(C2CC2)[nH]n1)c1ccc(N2CCCCC2=O)cc1 (configuration not stated) |  |  | 240 nM | > 10000 nM | 
CC(C(=O)Nc1cc(C2CC2)[nH]n1)c1ccc(N2CCN(Cc3ccccc3)C2=O)cc1 (configuration not stated) |  |  | 1450 nM |  | 
C[C@H](C(=O)Nc1cc(C2CC2)[nH]n1)c1ccc(N2CCN(C)C2=O)cc1 |  |  | 17 nM | 1400 nM | 
C[C@@H](C(=O)Nc1cc(C2CC2)[nH]n1)c1ccc(N2Cc3ccccc3C2=O)cc1 | 51 µM (≈ 19.7 µg/mL) |  | 170 nM |  | 
C[C@@H](C(=O)Nc1cc(C2CC2)[nH]n1)c1ccc(N2CCOC2=O)cc1 | 220 µM (≈ 74.9 µg/mL) | 72% | 2500 nM |  | 
CC(C(=O)Nc1cc(C2CC2)[nH]n1)c1ccc(N2CCOC2=O)cc1 (configuration not stated) | 222 µM (≈ 75.6 µg/mL) | 73% | 25 nM | 1040 nM | 
CC(C(=O)Nc1cc(C2CC2)[nH]n1)c1ccc(N2C(=O)CCC2c2ccccc2)cc1 (configuration not stated) | 50 µM (≈ 20.7 µg/mL) | 97% | 200 nM | 15300 nM | 
C[C@@H](C(=O)Nc1cc(C2CC2)[nH]n1)c1ccc(N2CCCC2=O)cc1 |  |  | 2500 nM | 12200 nM | 
CC(C(=O)Nc1cc(C2CC2)[nH]n1)c1ccc(N2CCC(C(N)=O)C2=O)cc1 (configuration not stated) | 120 µM (≈ 45.8 µg/mL) | 57% | 20 nM | 5710 nM | 

Compound | solubility (physchem [1]) | Binding [2] | IC50 [3] | IC50 (A2780 [4]) | other results
C[C@H](C(=O)Nc1cc(C2CC2)[nH]n1)c1ccc(N2CCNC2=O)cc1 | > 225 µM | 74% | 2 nM | 1270 nM | 
O=C(Nc1cc(C2CC2)[nH]n1)C(c1ccccc1)c1ccccc1 |  |  | > 10000 nM |  | 
CC(C(=O)Nc1cc(C2CC2)[nH]n1)c1ccc(N2CCNC2=O)cc1 (configuration not stated) | 224 µM (≈ 76 µg/mL) | 74% | 12 nM | 2250 nM | 
CC(C(=O)Nc1cc(C2CC2)[nH]n1)c1ccc(-n2cc[nH]c2=O)cc1 (configuration not stated) | 233 µM (≈ 78.6 µg/mL) | 74% | 11 nM | 6980 nM | 
N[C@H](C(=O)Nc1cc(C2CC2)[nH]n1)c1ccccc1 |  |  | 960 nM |  | 
CC(C(=O)Nc1cc(C2CC2)[nH]n1)c1ccc(N2CC(=O)NC2=O)cc1 (configuration not stated) | 201 µM (≈ 71 µg/mL) | 67% | 17 nM | 4540 nM | 
CC(C(=O)Nc1cc(C2CC2)[nH]n1)c1ccccc1 (configuration not stated) |  |  | 169 nM |  | 
CC(C(=O)Nc1cc(C2CC2)[nH]n1)c1ccc(N2C(=O)CCC2C)cc1 (configuration not stated) | 222 µM (≈ 78.2 µg/mL) | 67% | 150 nM | 6400 nM | 
CC(C(=O)Nc1cc(C2CC2)[nH]n1)c1ccc(N2CCCC2=O)cc1 (configuration not stated) |  |  | 169 nM | 630 nM | 
CC(C(=O)Nc1cc(C2CC2)[nH]n1)c1ccc(N2CCN(C)C2=O)cc1 (configuration not stated) |  |  | 29 nM | 1680 nM | 
C[C@H](C(=O)Nc1cc(C2CC2)[nH]n1)c1ccc(N2CCCC2)cc1 | 24 µM (≈ 7.79 µg/mL) | 98% |  | 220 nM | 
C[C@@H](C(=O)Nc1cc(C2CC2)[nH]n1)c1ccc(N2CCN(C)C2=O)cc1 |  |  | 8500 nM |  | 
C[C@@H](C(=O)Nc1cc(C2CC2)[nH]n1)c1ccccc1 |  |  | 6000 nM |  | 
CC(C(=O)Nc1cc(C2CC2)[nH]n1)c1ccc(N2Cc3ccccc3C2=O)cc1 (configuration not stated) | 12 µM (≈ 4.64 µg/mL) |  | 13 nM | 4750 nM | 
C[C@H](C(=O)Nc1cc(C2CC2)[nH]n1)c1ccccc1 |  |  | 84 nM |  | 
CO[C@@H](C(=O)Nc1cc(C2CC2)n[nH]1)c1ccccc1 |  |  | > 10000 nM |  | 
CC(C(=O)Nc1cc(C2CC2)[nH]n1)c1ccc(N2CCCS2(=O)=O)cc1 (configuration not stated) | 135 µM (≈ 50.6 µg/mL) | 78% |  | 5240 nM | 
CC(C(=O)Nc1cc(C2CC2)[nH]n1)c1ccc(-n2cn[nH]c2=O)cc1 (configuration not stated) | 109 µM (≈ 36.9 µg/mL) | 58% | 73 nM | 8390 nM | 
CC(C(=O)Nc1cc(C2CC2)[nH]n1)c1ccc(N2C(=O)CNC2=O)cc1 (configuration not stated) |  |  | 124 nM | > 10000 nM | 

Source: ChEMBL document CHEMBL1143606, “3-Aminopyrazole inhibitors of CDK2/cyclin A as antitumor agents. 2. Lead optimization” (J Med Chem, 2005)
